Experimental data published in ChEMBL document CHEMBL1135742, “Modification of the structure of a metallopeptide: synthesis and biological evaluation of (111)In-labeled DOTA-conjugated rhenium-cyclized alpha-MSH analogues” (J Med Chem, 2002).

Tests used:
Assay type in all cases: functional, organism-based
Mus musculus [1] = species: Mus musculus; assay: Uptake Ratio of Tumor/blood (each in % ID/g) in B16/F1 Murine Melanoma-Bearing C57 Mice at 2 h
Outline: (§1)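 C57 BL/6 female mice (7–8 weeks) carried B16/F1 tumours from 1×10^6 cells given s.c. in the right flank; tumours were ~500 mg at 9–10 days. Each mouse received […] of HPLC-purified, neutralized 111In-DOTA peptide via the tail vein. Mice were killed at 0.5, 2, 4 or 24 h pi. Tissues were weighed and γ-counted, expressed as % ID/g; ratios were tumor/tissue % ID/g.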

Mus musculus [2] = species: Mus musculus; assay: Radioactivity uptake in the pancreas was expressed as a percentage of the injected radioactive dose per gram of tissue (% ID/g) in B16/F1 Murine Melanoma-Bearing C57 Mice at 4 h; outline: as §1
Mus musculus [3] = species: Mus musculus; assay: Radioactivity uptake in the heart was expressed as a percentage of the injected radioactive dose per gram of tissue (% ID/g) in B16/F1 Murine Melanoma-Bearing C57 Mice at 4 h; outline: as §1
Mus musculus [4] = species: Mus musculus; assay: Uptake Ratio of Tumor/kidneys (each in % ID/g) in B16/F1 Murine Melanoma-Bearing C57 Mice at 0.5 h; details: Kidney; outline: as §1
Mus musculus [5] = species: Mus musculus; assay: Radioactivity uptake in the lungs was expressed as a percentage of the injected radioactive dose per gram of tissue (% ID/g) in B16/F1 Murine Melanoma-Bearing C57 Mice at 4 h; details: Lung; outline: as §1
Mus musculus [6] = species: Mus musculus; assay: Radioactivity uptake in the spleen was expressed as a percentage of the injected radioactive dose per gram of tissue (% ID/g) in B16/F1 Murine Melanoma-Bearing C57 Mice at 0.5 h; outline: as §1
Mus musculus [7] = species: Mus musculus; assay: Uptake Ratio of Tumor/kidneys (each in % ID/g) in B16/F1 Murine Melanoma-Bearing C57 Mice at 4 h; details: Kidney; outline: as §1
Mus musculus [8] = species: Mus musculus; assay: Uptake Ratio of Tumor/liver (each in % ID/g) in B16/F1 Murine Melanoma-Bearing C57 Mice at 0.5 h; outline: as §1
Mus musculus [9] = species: Mus musculus; assay: Uptake Ratio of Tumor/liver (each in % ID/g) in B16/F1 Murine Melanoma-Bearing C57 Mice at 24 h; outline: as §1
Mus musculus [10] = species: Mus musculus; assay: Radioactivity uptake in the blood was expressed as a percentage of the injected radioactive dose per gram of tissue (% ID/g) in B16/F1 Murine Melanoma-Bearing C57 Mice at 24 h; outline: as §1
Mus musculus [11] = species: Mus musculus; assay: Radioactivity uptake in the kidneys was expressed as a percentage of the injected radioactive dose per gram of tissue (% ID/g) in B16/F1 Murine Melanoma-Bearing C57 Mice at 4 h; details: Kidney; outline: as §1
Mus musculus [12] = species: Mus musculus; assay: Radioactivity uptake in the kidneys was expressed as a percentage of the injected radioactive dose per gram of tissue (% ID/g) in B16/F1 Murine Melanoma-Bearing C57 Mice at 0.5 h; details: Kidney; outline: as §1
Mus musculus [13] = species: Mus musculus; assay: Radioactivity uptake in the spleen was expressed as a percentage of the injected radioactive dose per gram of tissue (% ID/g) in B16/F1 Murine Melanoma-Bearing C57 Mice at 2 h; outline: as §1
Mus musculus [14] = species: Mus musculus; assay: Radioactivity uptake in the tumor was expressed as a percentage of the injected radioactive dose per gram of tissue (% ID/g) in B16/F1 Murine Melanoma-Bearing C57 Mice at 0.5 h; outline: as §1
Mus musculus [15] = species: Mus musculus; assay: Uptake Ratio of Tumor/blood (each in % ID/g) in B16/F1 Murine Melanoma-Bearing C57 Mice at 4 h; outline: as §1
Mus musculus [16] = species: Mus musculus; assay: Radioactivity uptake in the spleen was expressed as a percentage of the injected radioactive dose per gram of tissue (% ID/g) in B16/F1 Murine Melanoma-Bearing C57 Mice at 24 h; outline: as §1
Mus musculus [17] = species: Mus musculus; assay: Radioactivity uptake in the heart was expressed as a percentage of the injected radioactive dose per gram of tissue (% ID/g) in B16/F1 Murine Melanoma-Bearing C57 Mice at 0.5 h; outline: as §1
Mus musculus [18] = species: Mus musculus; assay: Radioactivity uptake in the kidneys was expressed as a percentage of the injected radioactive dose per gram of tissue (% ID/g) in B16/F1 Murine Melanoma-Bearing C57 Mice at 2 h; details: Kidney; outline: as §1
Mus musculus [19] = species: Mus musculus; assay: Radioactivity uptake in the pancreas was expressed as a percentage of the injected radioactive dose per gram of tissue (% ID/g) in B16/F1 Murine Melanoma-Bearing C57 Mice at 2 h; outline: as §1
Mus musculus [20] = species: Mus musculus; assay: Uptake Ratio of Tumor/lungs (each in % ID/g) in B16/F1 Murine Melanoma-Bearing C57 Mice at 4 h
Outline: (§2)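 Female C57 BL/6 mice, 7–8 weeks old, carried subcutaneous right-flank B16/F1 tumors from 1×10^6 cells and were used 9–10 days later at ~500 mg tumor weight. Each received […] of HPLC-purified, pH-neutralized ¹¹¹In-DOTA peptide by tail vein. Tumor and organs were excised at the stated time, weighed and γ-counted. Each tissue was taken as % ID/g, and tumor/normal-tissue ratios were formed from these values.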

Mus musculus [21] = species: Mus musculus; assay: Radioactivity uptake in the lungs was expressed as a percentage of the injected radioactive dose per gram of tissue (% ID/g) in B16/F1 Murine Melanoma-Bearing C57 Mice at 2 h; details: Lung; outline: as §1
Mus musculus [22] = species: Mus musculus; assay: Radioactivity uptake in the muscle was expressed as a percentage of the injected radioactive dose per gram of tissue (% ID/g) in B16/F1 Murine Melanoma-Bearing C57 Mice at 4 h; outline: as §1
Mus musculus [23] = species: Mus musculus; assay: Radioactivity uptake in the blood was expressed as a percentage of the injected radioactive dose per gram of tissue (% ID/g) in B16/F1 Murine Melanoma-Bearing C57 Mice at 4 h; outline: as §1
Mus musculus [24] = species: Mus musculus; assay: Uptake Ratio of Tumor/lungs (each in % ID/g) in B16/F1 Murine Melanoma-Bearing C57 Mice at 0.5 h; outline: as §2
Mus musculus [25] = species: Mus musculus; assay: Radioactivity uptake in the muscle was expressed as a percentage of the injected radioactive dose per gram of tissue (% ID/g) in B16/F1 Murine Melanoma-Bearing C57 Mice at 24 h; outline: as §1
Mus musculus [26] = species: Mus musculus; assay: Radioactivity uptake in the heart was expressed as a percentage of the injected radioactive dose per gram of tissue (% ID/g) in B16/F1 Murine Melanoma-Bearing C57 Mice at 2 h; outline: as §1
Mus musculus [27] = species: Mus musculus; assay: Radioactivity uptake in the liver was expressed as a percentage of the injected radioactive dose per gram of tissue (% ID/g) in B16/F1 Murine Melanoma-Bearing C57 Mice at 2 h; outline: as §1
Mus musculus [28] = species: Mus musculus; assay: Radioactivity uptake in the muscle was expressed as a percentage of the injected radioactive dose per gram of tissue (% ID/g) in B16/F1 Murine Melanoma-Bearing C57 Mice at 2 h; outline: as §1
Mus musculus [29] = species: Mus musculus; assay: Uptake Ratio of Tumor/muscle (each in % ID/g) in B16/F1 Murine Melanoma-Bearing C57 Mice at 2 h; details: Muscle tissue; outline: as §2
Mus musculus [30] = species: Mus musculus; assay: Uptake Ratio of Tumor/blood (each in % ID/g) in B16/F1 Murine Melanoma-Bearing C57 Mice at 24 h; outline: as §1
Mus musculus [31] = species: Mus musculus; assay: Uptake Ratio of Tumor/kidneys (each in % ID/g) in B16/F1 Murine Melanoma-Bearing C57 Mice at 24 h; details: Kidney; outline: as §1
Mus musculus [32] = species: Mus musculus; assay: Radioactivity uptake in the lungs was expressed as a percentage of the injected radioactive dose per gram of tissue (% ID/g) in B16/F1 Murine Melanoma-Bearing C57 Mice at 0.5 h; details: Lung; outline: as §1
Mus musculus [33] = species: Mus musculus; assay: Uptake Ratio of Tumor/lungs (each in % ID/g) in B16/F1 Murine Melanoma-Bearing C57 Mice at 24 h; outline: as §2

Substance	Uptake ratio (Mus musculus [1])	ID/g (Mus musculus [2])	ID/g (Mus musculus [3])	Uptake ratio (Mus musculus [4])	ID/g (Mus musculus [5])	ID/g (Mus musculus [6])	Uptake ratio (Mus musculus [7])	Uptake ratio (Mus musculus [8])	Uptake ratio (Mus musculus [9])	ID/g (Mus musculus [10])	ID/g (Mus musculus [11])	ID/g (Mus musculus [12])	ID/g (Mus musculus [13])	ID/g (Mus musculus [14])	Uptake ratio (Mus musculus [15])	ID/g (Mus musculus [16])	ID/g (Mus musculus [17])	ID/g (Mus musculus [18])	ID/g (Mus musculus [19])	Uptake ratio (Mus musculus [20])	other results
Ac-Lys(DOTA)-ReCCEHdFRWCKPV-NH2	175	0.057%	0.029%	0.3	0.18%	0.51%	0.28	10.7	12.7	0.072%	19%	23.4%	0.11%	7.15%	88.7	0.21%	0.86%	18.4%	0.074%	48.4	ID/g (Mus musculus [21]): 0.18%; ID/g (Mus musculus [22]): 0.017%; ID/g (Mus musculus [23]): 0.082%; Uptake ratio (Mus musculus [24]): 4.7; ID/g (Mus musculus [25]): 0.11%; ID/g (Mus musculus [26]): 0.08%; ID/g (Mus musculus [27]): 0.24%; ID/g (Mus musculus [28]): 0.02%; Uptake ratio (Mus musculus [29]): 468; Uptake ratio (Mus musculus [30]): 67.2; Uptake ratio (Mus musculus [31]): 0.27; ID/g (Mus musculus [32]): 1.51%; Uptake ratio (Mus musculus [33]): 22.9
DOTA-ReCCEHdFRWCKPV-NH2	196	0.043%	0.12%	0.85	0.11%	0.59%	1.1	18.4	32.7	0.01%	9.27%	13%	0.09%	10.4%	490	0.14%	0.72%	8.98%	0.048%	100	ID/g (Mus musculus [21]): 0.18%; ID/g (Mus musculus [22]): 0.093%; ID/g (Mus musculus [23]): 0.034%; Uptake ratio (Mus musculus [24]): 6.6; ID/g (Mus musculus [25]): 0.031%; ID/g (Mus musculus [26]): 0.066%; ID/g (Mus musculus [27]): 0.23%; ID/g (Mus musculus [28]): 0.047%; Uptake ratio (Mus musculus [29]): 319; Uptake ratio (Mus musculus [30]): 601; Uptake ratio (Mus musculus [31]): 0.88; ID/g (Mus musculus [32]): 1.7%; Uptake ratio (Mus musculus [33]): 169
DOTA-ReCCEHdFRWCKPV-OH	143	0.074%	0.12%	0.95	0.1%	0.4%	1.1	23.1	18.5	0.1%	8.7%	11.5%	0.2%	10.4%	200	0.22%	0.68%	8.8%	0.03%	92	ID/g (Mus musculus [21]): 0.18%; ID/g (Mus musculus [22]): 0.035%; ID/g (Mus musculus [23]): 0.056%; Uptake ratio (Mus musculus [24]): 9; ID/g (Mus musculus [25]): 0.14%; ID/g (Mus musculus [26]): 0.058%; ID/g (Mus musculus [27]): 0.15%; ID/g (Mus musculus [28]): 0.054%; Uptake ratio (Mus musculus [29]): 174; Uptake ratio (Mus musculus [30]): 22.4; Uptake ratio (Mus musculus [31]): 0.43; ID/g (Mus musculus [32]): 1.21%; Uptake ratio (Mus musculus [33]): 85.1
DOTA-ReCCEHdFRWCKPVD-OH	224	0.031%	0.054%	0.78	0.097%	0.29%	0.91	20.7	12.9	0.018%	8.13%	11.5%	0.23%	8.96%	199	0.043%	0.44%	8.07%	0.029%	104	ID/g (Mus musculus [21]): 0.16%; ID/g (Mus musculus [22]): 0.047%; ID/g (Mus musculus [23]): 0.051%; Uptake ratio (Mus musculus [24]): 7.8; ID/g (Mus musculus [25]): 0.082%; ID/g (Mus musculus [26]): 0.07%; ID/g (Mus musculus [27]): 0.16%; ID/g (Mus musculus [28]): 0.13%; Uptake ratio (Mus musculus [29]): 102; Uptake ratio (Mus musculus [30]): 65.5; Uptake ratio (Mus musculus [31]): 0.4; ID/g (Mus musculus [32]): 1.16%; Uptake ratio (Mus musculus [33]): 105
DOTA-ReCCEHdFRWCRPV-NH2	93.7	0.015%	0.054%	1.8	0.13%	0.78%	2.5	25.2	25.6	0.06%	7.37%	9.31%	0.27%	16.6%	254	0.32%	0.76%	8.72%	0.08%	122	ID/g (Mus musculus [21]): 0.3%; ID/g (Mus musculus [22]): 0.086%; ID/g (Mus musculus [23]): 0.085%; Uptake ratio (Mus musculus [24]): 11.1; ID/g (Mus musculus [25]): 0.14%; ID/g (Mus musculus [26]): 0.07%; ID/g (Mus musculus [27]): 0.38%; ID/g (Mus musculus [28]): 0.03%; Uptake ratio (Mus musculus [29]): 2100; Uptake ratio (Mus musculus [30]): 95; Uptake ratio (Mus musculus [31]): 1.5; ID/g (Mus musculus [32]): 1.66%; Uptake ratio (Mus musculus [33]): 43.7
